# Results taken from paper PMC4680848 (Structure (London, England : 1993), 2015).
# “Also recorded” adds a separate entry of the source.
# T1: BiP SBD-L3,4′ (residues 418-636), the SBD part of SBD-L3,4′-Tev-NR (human, UniProt P11021 418-636, L3,4′ (TASDNQP→VGG))
# T1 sequence (looked up): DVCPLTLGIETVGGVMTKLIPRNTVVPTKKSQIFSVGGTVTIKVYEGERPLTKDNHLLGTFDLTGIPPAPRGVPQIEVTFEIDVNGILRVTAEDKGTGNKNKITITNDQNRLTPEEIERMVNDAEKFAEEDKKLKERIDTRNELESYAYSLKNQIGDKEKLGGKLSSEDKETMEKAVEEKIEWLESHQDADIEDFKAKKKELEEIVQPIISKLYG
# Columns and labels:
# isolated SBD of BiP = assay: Fluorescence polarization NR peptide binding affinity; set-up: species or system human; details: isolated SBD vs full-length BiP
# Procedure, shortened: (§1)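 Human BiP proteins (wild type or variant) were made as Smt3 fusions in E. coli BL21(DE3)Gold. They were purified on HisTrap, cut with Ulp1, run over a second HisTrap, then HiTrap Q and Superdex 200, and stored in 5 mM Hepes-KOH pH7.5, 10 mM KCl. Binding of NR peptide (NRLLLTG) was read by fluorescence polarization across serial protein dilutions. Kd was fitted from binding curves; standard errors come from at least 6 assays on more than two protein purifications.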
# BiP R532E = BiP R532E (Homo sapiens, UniProt P11021, R532E); assay: Fluorescence anisotropy NR peptide binding affinity; details: WT BiP as control
# Procedure, shortened: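 BiP wild type and mutants were expressed in E. coli BL21(DE3)Gold as Smt3 fusions. Purification was by HisTrap, Ulp1 tag removal, a second HisTrap, HiTrap Q and Superdex 200. Fluorescence polarization/anisotropy binding of NR peptide (NRLLLTG) was measured with serial dilutions of protein, in the presence of ADP or ATP. Kd was calculated from the binding data.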
# human BiP [1] = target: T2, human BiP (Homo sapiens, UniProt P11021); assay: Fluorescence anisotropy peptide substrate binding kinetics
# BiP-L3,4′ = assay: Fluorescence polarization NR peptide binding; set-up: species or system human; details: L3,4′ modification (TASDNQP→VGG); WT BiP as positive control
# Procedure, shortened: as §1
# BiP SBD-Tev-NR = assay: Fluorescence polarization NR peptide binding; set-up: species or system human; details: SBD with covalently linked NR peptide; WT BiP SBD as positive control
# Procedure, shortened: as §1
# BiP-PP (G486P/G493P) [2] = target: T3, BiP-PP (G486P/G493P) (Homo sapiens, UniProt P11021, G486P/G493P); assay: Fluorescence polarization peptide binding affinity
# human BiP [3] = target: T2, human BiP; assay: Fluorescence polarization NR peptide binding affinity; details: WT BiP
# Procedure, shortened: as §1
# BiP-PP (G486P/G493P) [4] = target: T3, BiP-PP (G486P/G493P); assay: Fluorescence anisotropy peptide substrate binding kinetics; details: F-NR peptide
# BiP-PP = assay: Single-turnover ATPase assay; format: biochemical, human; details: single turn-over
# BiP-T229A = assay: Fluorescence polarization NR peptide binding; set-up: species or system human; details: effect of ATP, WT BiP as positive control
# Procedure, shortened: as §1
# [5] = target: F-NR peptide (labelled NR peptide, sequence NRLLLTG); assay: fluorescence polarisation
# [6] = target: T1, BiP SBD-L3,4′ (residues 418-636), the …; assay: crystal structure
# BiP [7] = details: ref Marcinowski et al., 2011; cited from earlier work
# BiP [8] = assay: Single-turnover ATPase assay; format: biochemical, human
# [9] = tested on: DnaK-PP (DnaK-G461P/G468P); assay: Single-turnover ATPase assay; format: biochemical, E. coli
# T2 sequence (P11021 19-654): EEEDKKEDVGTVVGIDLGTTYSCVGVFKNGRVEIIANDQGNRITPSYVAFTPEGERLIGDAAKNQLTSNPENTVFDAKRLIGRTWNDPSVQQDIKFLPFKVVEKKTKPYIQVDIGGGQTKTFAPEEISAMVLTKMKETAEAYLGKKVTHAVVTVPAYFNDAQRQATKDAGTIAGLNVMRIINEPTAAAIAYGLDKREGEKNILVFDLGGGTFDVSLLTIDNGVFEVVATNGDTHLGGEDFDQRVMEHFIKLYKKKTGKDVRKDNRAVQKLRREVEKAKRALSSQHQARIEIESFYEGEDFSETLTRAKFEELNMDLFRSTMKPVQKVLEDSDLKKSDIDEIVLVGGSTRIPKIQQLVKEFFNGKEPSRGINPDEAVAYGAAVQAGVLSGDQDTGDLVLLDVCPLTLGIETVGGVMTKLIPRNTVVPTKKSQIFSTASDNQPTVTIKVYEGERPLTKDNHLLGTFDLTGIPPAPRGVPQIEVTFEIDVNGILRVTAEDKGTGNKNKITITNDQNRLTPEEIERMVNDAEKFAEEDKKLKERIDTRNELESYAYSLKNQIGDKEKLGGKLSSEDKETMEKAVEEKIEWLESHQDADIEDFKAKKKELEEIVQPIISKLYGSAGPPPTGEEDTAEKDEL
# T3 sequence (P11021 25-654 G486P/G493P limits assumed): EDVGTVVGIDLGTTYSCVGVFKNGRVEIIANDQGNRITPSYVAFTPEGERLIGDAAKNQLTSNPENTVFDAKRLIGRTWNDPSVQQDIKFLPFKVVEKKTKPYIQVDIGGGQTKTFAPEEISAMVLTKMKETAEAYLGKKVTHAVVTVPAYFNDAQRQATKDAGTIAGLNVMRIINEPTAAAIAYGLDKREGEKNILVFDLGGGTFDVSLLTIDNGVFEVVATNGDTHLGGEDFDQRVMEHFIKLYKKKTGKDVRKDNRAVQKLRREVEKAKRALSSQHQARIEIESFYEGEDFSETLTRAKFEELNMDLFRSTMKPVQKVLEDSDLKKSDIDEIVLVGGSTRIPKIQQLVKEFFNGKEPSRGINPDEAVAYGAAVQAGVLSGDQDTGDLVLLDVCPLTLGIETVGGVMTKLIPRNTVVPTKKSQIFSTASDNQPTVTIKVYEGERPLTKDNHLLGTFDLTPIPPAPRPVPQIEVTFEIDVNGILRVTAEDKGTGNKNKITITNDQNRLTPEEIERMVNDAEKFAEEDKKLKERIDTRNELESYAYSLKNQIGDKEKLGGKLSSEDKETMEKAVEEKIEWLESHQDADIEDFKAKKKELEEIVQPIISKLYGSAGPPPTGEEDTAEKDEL
# Chain of BiP R532E (P11021 19-654 R532E): as the sequence (P11021 19-654) above, with R514E counted along it
molecule,measurement,setting,value
NRLLLTG [NR peptide],affinity of isolated SBD for NR peptide,isolated SBD of BiP,affinity comparable to full-length BiP
same,affinity for NR peptide in the presence of ADP,BiP R532E; +ADP,normal affinity
same,affinity for NR peptide in the presence of ATP,BiP R532E; +ATP,higher than that of WT BiP
same,"binding kinetics, both on and off rates, relative to DnaK","human BiP [1]; BiP vs DnaK, Fig. S1a,b",much slower than those of DnaK
same,binding kinetics in the presence of ADP,"human BiP [1]; WT BiP, +ADP, F-NR peptide",binding kinetics are slow
same,binding kinetics in the presence of ATP,"human BiP [1]; WT BiP, +ATP, F-NR peptide",fast binding kinetics
same,affinity for NR peptide / NR peptide binding,"BiP-L3,4′",drastically compromised the NR peptide binding; also recorded: drastically reduced affinity
same,binding of free NR peptide,BiP SBD-Tev-NR,"Neither BiP SBD-Tev–NR nor SBD-L3,4′-Tev-NR showed appreciable binding; also recorded: completely blocks the binding of free NR peptide"
same,affinity for NR peptide in the presence of ADP,BiP-PP (G486P/G493P) [2],reduced affinity
same,binding affinity in the presence of ADP,human BiP [3]; +ADP,binding affinity is high
same,affinity for NR peptide in the presence of ATP,human BiP [3]; +ATP,drastically reduced the affinity
same,NR peptide binding,"human BiP [3]; fluorescence polarization, serial dilutions of BiP",binds NR peptide through its SBD and in an ATP-sensitive manner; also recorded: good affinity
same,binding kinetics in the presence of ADP,BiP-PP (G486P/G493P) [4],fast binding kinetics
same,stimulation of ATPase activity by NR peptide,BiP-PP,failed to stimulate the ATPase activity; also recorded: little appreciable stimulation
same,"NR peptide binding / affinity, ATP sensitivity",BiP-T229A,binds NR peptide in an ATP-sensitive manner like that of WT BiP; also recorded: significantly reduced affinity for NR peptide in the presence of ATP
"human BiP (binding immunoglobulin protein), wild type (from UniProt P11021 19-654) (natural protein)",Kd relative to that of DnaK,[5],2 times lower
"NRLLLTG [NR peptide (sequence NRLLLTG), unlabelled]",binding result,[6],binds
"ERdj3: an abundant class I Hsp40 in ER, proposed to be an Hsp40 for BiP (protein) GRDFYKILGVPRSASIKDIKKAYRKLALQLHPDRNPDDPQAQEKFQDLGAAYEVLSDSEKRKQYDTYGEEGLKDGHQSSHGDIFSHFFGDFGFMFGGTPRQQDRNIPRGSDIIVDLEVTLEEVYAGNFVEVVRNKPVARQAPGKRKCNCRQEMRTTQLGPGRFQMTQEVVCDECPNVKLVNEERTLEVEIEPGVRDGMEYPFIGEGEPHVDGEPGDLRFRIKVVKHPIFERRGDDLYTNVTISLVESLVGFEMDITHLDGHKVHISRDKITRPGAKLWKKGEGLPNFDNNNIKGSLIITFDVDFPKEQLTEEAREGIKQLLKQGSVQKVYNGLQGY",interaction of ERdj3 with BiP in the presence of ADP,BiP [7],significant interaction with BiP in the presence of ADP
same,fold of stimulation of ATPase activity by ERdj3,"BiP [8]; ERdj3 at 4 μM, intrinsic ATPase activity set as 1",more than 20 fold
same,stimulation of ATPase activity by ERdj3,"[9]; DnaK-PP, single turn-over",significant stimulation; also recorded: significant stimulation on DnaK-PP although to less extend than that of DnaJ; also recorded: stimulated DnaK-PP significantly
same,stimulation of ATPase activity by ERdj3,DnaK; single turn-over,stimulated DnaK’s ATPase activity robustly
same,stimulation of ATPase activity by ERdj3,BiP-PP,Neither ERdj3 (d) nor DnaJ (f) showed appreciable stimulation; also recorded: failed to show any appreciable stimulation
DnaJ: an Hsp40 co-chaperone for DnaK and founding representative of the class I Hsp40s (protein) MAKQDYYEILGVSKTAEEREIRKAYKRLAMKYHPDRNQGDKEAEAKFKEIKEAYEVLTDSQKRAAYDQYGHAAFEQGGMGGGGFGGGADFSDIFGDVFGDIFGGGRGRQRAARGADLRYNMELTLEEAVRGVTKEIRIPTLEECDVCHGSGAKPGTQPQTCPTCHGSGQVQMRQGFFAVQQTCPHCQGRGTLIKDPCNKCHGHGRVERSKTLSVKIPAGVDTGDRIRLAGEGEAGEHGAPAGDLYVQVQVKQHPIFEREGNNLYCEVPINFAMAALGGEIEVPTLDGRVKLKVPGETQTGKLFRMRGKGVKSVRGGAQGDLLCRVVVETPVGLNERQKQLLQELQESFGGPTGEHNSPRSKSFFDGVKKFFDDLTR,stimulation of ATPase activity by DnaJ,BiP [8]; compared with ERdj3,stimulated BiP although to less extend as ERdj3
same,stimulation of ATPase rate by DnaJ relative to WT DnaK,[9]; DnaK-PP vs WT DnaK,about two thirds of that of WT
same,stimulation of ATPase activity by DnaJ,"[9]; DnaK-PP, single turn-over",significant stimulation; also recorded: stimulates the ATPase rate of DnaK-PP drastically; also recorded: stimulated DnaK-PP significantly
same,fold of stimulation of ATPase rate by DnaJ,"DnaK; DnaJ at 0.4 μM, intrinsic ATPase activity set as 1",~60 fold
same,stimulation of ATPase activity by DnaJ,BiP-PP,Neither ERdj3 (d) nor DnaJ (f) showed appreciable stimulation; also recorded: failed to stimulate BiP-PP appreciably
